From publication PMC4242102 (Investigational new drugs, 2013)
pIC50: −log10 of the molar value.

How the values were obtained:
[1] = tested on: SCK mammary carcinoma cells; assay: Cytotoxicity assay; format: cell-based, murine; settings: Mus musculus, 72 h, read-out: IC50 on cell viability
Procedure, shortened: (§1)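 Cells maintained on uncoated flasks in RPMI 1640 with 10% FBS and 1% penicillin/streptomycin; mycoplasma-checked. Seeded at 3,000 cells/well, allowed ≥3 h adherence (37 °C, 5% CO2), then treated 72 h with graded test compound concentrations. CCK-8 or MTT colorimetric viability, expressed against vehicle-treated cultures. Triplicate wells, at least three independent runs. Apparent IC50 (concentration giving 50% viability) read from mean dose-response curves.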

[2] = tested on: A549 lung carcinoma cells; assay: Cytotoxicity assay; format: cell-based; settings: Homo sapiens, A549, 72 h, read-out: IC50 on cell viability
Procedure, shortened: as §1

[3] = tested on: HUVEC; assay: Cytotoxicity assay; format: cell-based; settings: Homo sapiens, 72 h, read-out: IC50 on cell viability
Procedure, shortened: (§2)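 Cells grown in 0.2% gelatin-coated flasks in RPMI 1640 with 20% human serum, 2 mM glutamine, penicillin/streptomycin. Seeded at 3,000 cells/well and allowed to adhere ≥3 h (37 °C, 5% CO2), then exposed to a range of test compound concentrations for 72 h. Viability measured by CCK-8 or MTT, relative to vehicle-only cultures. Triplicate wells, ≥3 independent experiments. Apparent IC50 (concentration giving 50% viability) taken from mean dose-response curves.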

[4] = tested on: 2H11 endothelial cells; assay: Cytotoxicity assay; format: cell-based, murine; settings: Mus musculus, Endothelial cell, 72 h, read-out: IC50 on cell viability
Procedure, shortened: as §1

[5] = tested on: Fibroblasts; assay: Cytotoxicity assay; format: cell-based; settings: Fibroblast, 72 h, read-out: IC50 on cell viability
Procedure, shortened: as §2

[6] = tested on: MA148 ovarian carcinoma cells; assay: Cytotoxicity assay; format: cell-based; settings: Homo sapiens, Ovarian carcinoma cell, 72 h, read-out: IC50 on cell viability
Procedure, shortened: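 3,000 cells/well, left to adhere at least 3 h at 37 °C in 5% CO2, then exposed to various test compound concentrations for 72 h. Viability read colorimetrically (CCK-8 or MTT) as percentage of vehicle-only cultures. Each experiment in triplicate, repeated ≥3 times. Apparent IC50 (concentration for 50% viability) derived from averaged dose-response curves.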

[7] = tested on: FSAII fibrosarcoma cells; assay: Cytotoxicity assay; format: cell-based, murine; settings: Mus musculus, 72 h, read-out: IC50 on cell viability
Procedure, shortened: as §1

[8] = General toxicity; format: in vivo; settings: 10 mg/kg IP BID, comparison study (Fig. 4b)
[9] = tested on: B16F10 melanoma cells; assay: Cytotoxicity assay; format: cell-based, murine; settings: Mus musculus, B16-F10, 72 h, read-out: IC50 on cell viability
Procedure, shortened: as §1

**Q.** Which results are given for `CN(C)CCNC(=O)COc1c2cccc1Cc1cccc(c1OCC(=O)NCCN(C)C)Cc1cccc(c1OCC(=O)NCCN(C)C)Cc1cccc(c1OCC(=O)NCCN(C)C)C2` [PTX008]?
**A.** pIC50 [1]: 4.00; pIC50 [2]: 5.70; pIC50 [3]: 5.52; pIC50 [4]: < 4.00; pIC50 [5]: 4.46; pIC50 [6]: 6.30; pIC50 [7]: < 4.70; body weights of mice during treatment [8]: remained constant; pIC50 [9]: 4.10
